Here are results for one compound from ChEMBL document CHEMBL1139875, “Discovery of 4-aminobutyric acid derivatives possessing anticonvulsant and antinociceptive activities: a hybrid pharmacophore approach” (2007).

Calls of active or inactive are those of the source. No cut-off for these calls is given here.

Assay [1] deals with Mus musculus. In words: Anticonvulsant activity in Swiss Albino mouse at 30 mg/kg, ip after 0.5 hr by MES test. In kind it is functional, organism-based. Set-up: dose 30 mg/kg. The gist of the method:
(§1)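 Mice (Swiss, 20-25 g) given i.p. doses of 30, 100 and 300 mg/kg under ADD program protocols, three per group, examined at 0.5 and 4 h in MES, scPTZ, scSTY or scPIC seizure tests. Value is the minimum dose protecting half or more of the mice.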

The test system of assay [2] is Mus musculus. Nature of the assay: Anticonvulsant activity in Swiss Albino mouse at 30 mg/kg, ip after 4 hrs by MES test. Set-up: dose 30 mg/kg. In kind it is functional, organism-based. The method, boiled down: as §1
The subject of assay [3] is Mus musculus. In words: Anticonvulsant activity in Swiss Albino mouse at 300 mg/kg, ip after 0.5 hr by scPTZ test. In kind it is functional, organism-based. The arrangement: dose 300 mg/kg. The gist of the method: as §1
Assay [4] relates to Mus musculus. In words: Anticonvulsant activity in Swiss Albino mouse at 300 mg/kg, ip after 0.5 hr by scSTY test. In kind it is functional, organism-based. The arrangement: dose 300 mg/kg. The method, boiled down:
as §1

Assay [5] deals with Mus musculus. In words: Anticonvulsant activity in Swiss Albino mouse at 300 mg/kg, ip after 4 hrs by scSTY test. In kind it is functional, organism-based. The arrangement: dose 300 mg/kg. The gist of the method:
as §1

Assay [6] concerns Mus musculus. In words: Anticonvulsant activity in Swiss Albino mouse at 300 mg/kg, ip after 0.5 hr by scPIC test. Set-up: dose 300 mg/kg. In kind it is functional, organism-based. The gist of the method: as §1
The subject of assay [7] is Mus musculus. In words: Anticonvulsant activity in Swiss Albino mouse at 300 mg/kg, ip after 4 hrs by scPIC test. In kind it is functional, organism-based. The arrangement: dose 300 mg/kg. The gist of the method: as §1
Assay [8] concerns Mus musculus. Nature of the assay: Neurotoxicity in Swiss Albino mouse at 100 mg/kg, ip after 0.5 hr by rotarod test. In kind it is functional, organism-based. The arrangement: dose 100 mg/kg. The gist of the method:
(§2)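 Swiss mice (20-25 g) are trained on an accelerating rotorod (10 rpm, 3.2 cm rod), then injected i.p. at 30, 100 or 300 mg/kg, with three per group. Neurotoxicity means failure to keep equilibrium for at least 1 min in each of three trials, checked at 0.5 and 4 h. The value reported is the minimum dose affecting half or more of the mice.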
For orientation: The rotarod test checks motor coordination on a turning rod.

The subject of assay [9] is Mus musculus. Nature of the assay: Neurotoxicity in Swiss Albino mouse at 100 mg/kg, ip after 4 hrs by rotarod test. In kind it is functional, organism-based. Set-up: dose 100 mg/kg. The gist of the method:
as §2

Assay [10] has as its system Mus musculus. Nature of the assay: Analgesic activity in Swiss Albino mouse assessed as number of acetic acid-induced writhing per 30 min after 100 mg/kg, ip. In kind it is functional. The gist of the method: (§3)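 Mice in groups of six dosed i.p. at 100 mg/kg, controls receiving 30% v/v PEG 400 in water. Writhing induced by i.p. 0.1 mL of 3% v/v acetic acid 1 h after drug. Writhes (abdominal stretch with at least one hind limb extended) counted over 30 min; % inhibition calculated. Mean ± SEM, Student's t test.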

For assay [11], the system named is Mus musculus. Nature of the assay: Analgesic activity in Swiss Albino mouse assessed as inhibition of acetic acid-induced writhing responses at 100 mg/kg, ip. In kind it is functional. The gist of the method: as §3
In general terms: In writhing tests, fewer writhes than in controls are read as antinociception.

On to `O=C1NC(=O)C(c2ccccc2)(c2ccccc2)N1`, for which the outcome in the assay with Mus musculus [1], with Mus musculus [2], in the assay with Mus musculus [8] and with Mus musculus [9] was Active. Also, the result in the assay on Mus musculus [3], with Mus musculus [4], in the assay with Mus musculus [5], with Mus musculus [6], in the assay on Mus musculus [7] and with Mus musculus [10] was inactive. The result in the assay on Mus musculus [11] was inactive.
